ChEMBL document CHEMBL3596194, “Design, synthesis and biological evaluation of bivalent benzoxazolone and benzothiazolone ligands as potential anti-inflammatory/analgesic agents” (Bioorg Med Chem, 2015)
Active and inactive are the calls of the source. The calls are words filed in the database; no cut-off is given here.

Key:
BT-549 [1] = test: Cytotoxicity against human BT549 cells after 48 hrs by neutral red assay relative to control; format: cell-based; conditions: BT-549, 48 h
Procedure, shortened: (§1)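 Cells grown in RPMI-1640 with 10% bovine calf serum and amikacin at 37°C, 5% CO₂. Seeded 25,000 cells/well, grown 24 h, then exposed to compounds diluted in serum-free medium for 48 h. Viability by Neutral Red uptake, % decrease versus vehicle control. IC50 from dose curves, triplicate means. Doxorubicin positive control.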

[2] = Antiinflammatory activity in human SW1353 cells assessed as inhibition of PMA-induced NF-kappaB activity incubated for 30 mins prior to PMA challenge measured after 8 hrs by luciferase reporter gene assay; format: cell-based
Procedure, shortened: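 SW1353 cells in DMEM/F12 with 10% FBS, electroporated with NF-κB luciferase plasmid (160 V, one 70-ms pulse), plated at 1.25 × 10⁵ cells/well. After 24 h, graded compound concentrations added 30 min before PMA 70 ng/mL, then 8 h incubation. Luciferase read-out, % inhibition versus vehicle, IC50 from dose curves. Sp-1 reporter served as nonspecific control.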

SK-OV-3 [3] = test: Cytotoxicity against human SKOV3 cells after 48 hrs by neutral red assay relative to control; format: cell-based; conditions: SK-OV-3, 48 h; procedure, shortened: as §1
[4] = Cytotoxicity against pig LLC-PK11 cells up to 25 ug/ml after 48 hrs by neutral red assay relative to control; format: cell-based, Sus scrofa; conditions: llc-pk11, 48 h
Procedure, shortened: (§2)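 Cells grown in RPMI-1640 with 10% bovine calf serum and amikacin at 37 °C, 5% CO2. Seeded at 25,000 cells/well and grown 24 h, then exposed 48 h to samples diluted in serum-free medium. Viability by Neutral Red; % decrease vs vehicle; IC50 from dose curves. Triplicate runs, mean reported; doxorubicin as positive control.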

Rattus norvegicus [5] = test: Antiinflammatory activity in albino rat assessed as inhibition of carrageenan-induced paw edema at 30 mg/kg, ip administered 1 hr prior to carrageenan challenge measured 1 hr after induction of inflammation relative to control; format: functional
Procedure, shortened: (§3)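 Adult albino rats of both sexes, 120–150 g, groups of five, pre-hydrated with 3 ml water orally. Compounds suspended in distilled water with few drops Tween 80, given ip 1 h before subplantar s.c. 1% carrageenan into right hind paw. Paw thickness measured by dial calipers, left paw as control. % inhibition = (1 – Lt/Lc) × 100 versus saline/Tween 80 group.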

Rattus norvegicus [6] = test: Antiinflammatory activity in albino rat assessed as inhibition of carrageenan-induced paw edema at 30 mg/kg, ip administered 1 hr prior to carrageenan challenge measured 4 hrs after induction of inflammation relative to control; format: functional; procedure, shortened: as §3
SK-MEL [7] = test: Cytotoxicity against human SK-MEL cells up to 25 ug/ml after 48 hrs by neutral red assay relative to control; format: cell-based; procedure, shortened: as §2
Rattus norvegicus [8] = test: Antiinflammatory activity in albino rat assessed as inhibition of carrageenan-induced paw edema at 30 mg/kg, ip administered 1 hr prior to carrageenan challenge measured 3 hrs after induction of inflammation relative to control; format: functional; procedure, shortened: as §3
Rattus norvegicus [9] = test: Antiinflammatory activity in albino rat assessed as inhibition of carrageenan-induced paw edema at 30 mg/kg, ip administered 1 hr prior to carrageenan challenge measured 2 hrs after induction of inflammation relative to control; format: functional; procedure, shortened: as §3
KB [10] = test: Cytotoxicity against human KB cells up to 25 ug/ml after 48 hrs by neutral red assay relative to control; format: cell-based; procedure, shortened: as §2
Vero [11] = test: Cytotoxicity against African green monkey Vero cells after 48 hrs by neutral red assay relative to control; format: cell-based; conditions: chlorocebus sabaeus; procedure, shortened: as §1
Mus musculus [12] = test: Antinociceptive activity in ip dosed Swiss mouse assessed as inhibition of acetic acid-induced writhing response at 3 mg/kg, ip administered 30 mins prior to acetic acid challenge measured for 20 mins relative to vehicle-treated control; format: functional, organism-based
Procedure, shortened: (§4)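 Mice dosed i.p. with compound or vehicle 15 min before testing, or with indomethacin 3 mg/kg i.p. 30 min before. After 15 min habituation in an enclosure, 0.9% acetic acid given i.p. (1 ml/0.1 kg) and writhes counted for 20 min. Non-responders excluded; n = 4-6; mean ± SD.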

Mus musculus [13] = test: Antinociceptive activity in ip dosed Swiss mouse assessed as inhibition of acetic acid-induced writhing response administered 15 mins prior to acetic acid challenge measured for 20 mins relative to vehicle-treated control; format: functional, organism-based; procedure, shortened: as §4
KB [14] = test: Cytotoxicity against human KB cells after 48 hrs by neutral red assay relative to control; format: cell-based; procedure, shortened: as §1
Vero [15] = test: Cytotoxicity against African green monkey Vero cells up to 25 ug/ml after 48 hrs by neutral red assay relative to control; format: cell-based; conditions: chlorocebus sabaeus; procedure, shortened: as §2
BT-549 [16] = test: Cytotoxicity against human BT549 cells up to 25 ug/ml after 48 hrs by neutral red assay relative to control; format: cell-based; conditions: bt-549, 48 h; procedure, shortened: as §2
SK-OV-3 [17] = test: Cytotoxicity against human SKOV3 cells up to 25 ug/ml after 48 hrs by neutral red assay relative to control; format: cell-based; conditions: sk-ov-3, 48 h; procedure, shortened: as §2
SK-MEL [18] = test: Cytotoxicity against human SK-MEL cells after 48 hrs by neutral red assay relative to control; format: cell-based; procedure, shortened: as §1

With `O=c1sc2ccccc2n1CCCCCCN1CCN(CCCCCn2c(=O)sc3ccccc32)CC1` as the compound, how does the IC50 (BT-549 [1]) read?
The IC50 was 19.6 µM.

And the IC50 [2]?
Its IC50 is 1.06 µM.

And the IC50 (SK-OV-3 [3])?
The IC50 was 25 µM.

What about the Activity [4] of the same compound?
The Activity was “Non-toxic”.

What about the inhibition in vivo at 30 mg/kg (Rattus norvegicus [5]) of the same compound?
The inhibition in vivo at 30 mg/kg was 33.9%.

What about the inhibition in vivo at 30 mg/kg (Rattus norvegicus [6]) of the same compound?
Its inhibition in vivo at 30 mg/kg is 34.9%.

What about the Activity (SK-MEL [7]) of the same compound?
The Activity was “Non-toxic”.

And the inhibition in vivo at 30 mg/kg (Rattus norvegicus [8])?
Its inhibition in vivo at 30 mg/kg is 34.7%.

And the inhibition in vivo at 30 mg/kg (Rattus norvegicus [9])?
Its inhibition in vivo at 30 mg/kg is 41.1%.

What about the Activity (KB [10]) of the same compound?
Its Activity is “Non-toxic”.

And the IC50 (Vero [11])?
Its IC50 is 25 µM.

With `COc1ccc2c(c1)c(CC(=O)O)c(C)n2C(=O)c1ccc(Cl)cc1` as the compound, how does the inhibition (Mus musculus [12]) read?
The inhibition was “Active”.

With `O=c1sc2ccccc2n1CCCCCCN1CCN(CCCCCCn2c(=O)sc3ccccc32)CC1` as the compound, how does the IC50 (BT-549 [1]) read?
Its IC50 is 24.3 µM.

What about the IC50 [2] of the same compound?
The IC50 was 0.41 µM.

And the IC50 (SK-OV-3 [3])?
Its IC50 is 24.3 µM.

What about the inhibition (Mus musculus [13]) of the same compound?
The inhibition was “Dose-dependent effect”.

What about the Activity [4] of the same compound?
Its Activity is “Non-toxic”.

And the IC50 (KB [14])?
The IC50 was 20.8 µM.

And the inhibition in vivo at 30 mg/kg (Rattus norvegicus [5])?
Its inhibition in vivo at 30 mg/kg is 32.2%.

And the inhibition in vivo at 30 mg/kg (Rattus norvegicus [6])?
Its inhibition in vivo at 30 mg/kg is 36.9%.

What about the Activity (SK-MEL [7]) of the same compound?
Its Activity is “Non-toxic”.

What about the inhibition in vivo at 30 mg/kg (Rattus norvegicus [8]) of the same compound?
Its inhibition in vivo at 30 mg/kg is 39.3%.

And the inhibition in vivo at 30 mg/kg (Rattus norvegicus [9])?
The inhibition in vivo at 30 mg/kg was 37.5%.

What about the Activity (Vero [15]) of the same compound?
The Activity was “Non-toxic”.

Which Activity (BT-549 [16]) does the source give for `c1ccc2sc(SCCCCN3CCN(CCCCSc4nc5ccccc5s4)CC3)nc2c1` here?
Its Activity is “Non-toxic”.

And the IC50 [2]?
The IC50 was 0.34 µM.

What about the Activity (SK-OV-3 [17]) of the same compound?
Its Activity is “Non-toxic”.

What about the inhibition (Mus musculus [13]) of the same compound?
The inhibition was “Dose-dependent effect”.

What about the Activity [4] of the same compound?
Its Activity is “Non-toxic”.

And the IC50 (SK-MEL [18])?
The IC50 was 17.5 µM.

What about the IC50 (KB [14]) of the same compound?
Its IC50 is 25 µM.

What about the inhibition in vivo at 30 mg/kg (Rattus norvegicus [5]) of the same compound?
Its inhibition in vivo at 30 mg/kg is 59.9%.

What about the inhibition in vivo at 30 mg/kg (Rattus norvegicus [6]) of the same compound?
The inhibition in vivo at 30 mg/kg was 47.1%.

What about the inhibition in vivo at 30 mg/kg (Rattus norvegicus [8]) of the same compound?
Its inhibition in vivo at 30 mg/kg is 63.4%.

What about the inhibition in vivo at 30 mg/kg (Rattus norvegicus [9]) of the same compound?
Its inhibition in vivo at 30 mg/kg is 64.3%.

And the Activity (Vero [15])?
The Activity was “Non-toxic”.

Which inhibition in vivo at 30 mg/kg (Rattus norvegicus [5]) does the source give for `O=C(c1ccccc1)c1ccc2n1CCC2C(=O)O` (stereo not given) [KETOROLAC] here?
The inhibition in vivo at 30 mg/kg was 70.5%.

And the inhibition in vivo at 30 mg/kg (Rattus norvegicus [6])?
The inhibition in vivo at 30 mg/kg was 79.3%.

What about the inhibition in vivo at 30 mg/kg (Rattus norvegicus [8]) of the same compound?
Its inhibition in vivo at 30 mg/kg is 75.4%.

What about the inhibition in vivo at 30 mg/kg (Rattus norvegicus [9]) of the same compound?
Its inhibition in vivo at 30 mg/kg is 74.2%.
